# Test results from PMC4469080 (Bioorganic & medicinal chemistry letters, 2015).
# Like-named read-outs stand apart in the source and are kept apart here.
# Experiments:
# mouse SR-BI [1] = biological target: T1, mouse SR-BI (Mus musculus, UniProt Q61009); assay: DiI-HDL uptake assay; type: cell-based; details: for activity in DiI uptake assay (in words): inhibition of SR-BI-mediated lipid uptake
# T1 sequence (Q61009 1-509): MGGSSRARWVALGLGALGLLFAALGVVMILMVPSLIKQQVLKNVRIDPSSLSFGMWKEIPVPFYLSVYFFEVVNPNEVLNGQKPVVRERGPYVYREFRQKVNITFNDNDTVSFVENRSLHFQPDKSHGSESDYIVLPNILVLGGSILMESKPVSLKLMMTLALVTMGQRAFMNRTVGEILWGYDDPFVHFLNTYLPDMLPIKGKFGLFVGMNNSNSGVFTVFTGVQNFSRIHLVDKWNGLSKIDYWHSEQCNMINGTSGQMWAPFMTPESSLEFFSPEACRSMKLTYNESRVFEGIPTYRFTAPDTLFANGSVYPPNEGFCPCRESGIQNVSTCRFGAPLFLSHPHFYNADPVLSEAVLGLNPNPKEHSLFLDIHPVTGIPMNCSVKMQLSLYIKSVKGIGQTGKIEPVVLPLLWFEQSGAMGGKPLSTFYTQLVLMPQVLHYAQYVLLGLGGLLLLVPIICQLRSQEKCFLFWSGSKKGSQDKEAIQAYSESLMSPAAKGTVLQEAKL
# Outline: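 CHO cells (ldlA line) overexpressing mouse SR-BI take up the fluorescent lipid DiI from DiI-labeled HDL particles. In the high-throughput screen, compounds were tested at 12.5 μM against 1 μM BLT-1 as the positive control. Plates with Z′ < 0.3 were excluded, and a counterscreen removed compounds that quenched DiI-HDL fluorescence in a dose-dependent manner. IC50 values came from retests of compounds as purified dry powders.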
# Solubility in PBS = type: physicochemical; details: in PBS (with 1% DMSO)
# mouse SR-BI [2] = biological target: T1, mouse SR-BI; details: read-out: IC50 in the primary assay; previous probes; cited from earlier work
Structure (SMILES),activity in DiI uptake assay (in words) (mouse SR-BI [1]),also measured
C[C@@H]1CN([C@H](C)CO)C(=O)c2cc(NC(=O)Cc3cn(C)c4ccccc34)ccc2O[C@H]1CN(C)S(=O)(=O)c1ccc(Cl)cc1 [Compound 1a],,IC50 (mouse SR-BI [1]): 460 nM
C[C@@H]1CN([C@H](C)CO)C(=O)c2cc(NC(=O)Cc3cn(C)c4ccccc34)ccc2O[C@H]1CN(C)S(C)(=O)=O [Compound 1g],weak potency,solubility (Solubility in PBS): good solubility
CC(C)NC(=O)Nc1cccc2c1O[C@@H](CN(C)S(=O)(=O)c1ccc(Cl)cc1)[C@H](C)CN([C@H](C)CO)C2=O [Compound 3],inactive,
CC(C)NC(=O)Nc1ccc2c(c1)C(=O)N([C@H](C)CO)C[C@@H](C)[C@H](CN(C)S(=O)(=O)c1ccc(Cl)cc1)O2 [Compound 4],abrogated the activity,
C[C@@H]1CN([C@H](C)CO)C(=O)c2cc(NC(=O)C3CCCCC3)ccc2O[C@H]1CN(C)C(=O)c1ccc(Cl)cc1 [Compound 5],inactive,
C[C@@H]1CN([C@H](C)CO)C(=O)c2cc(NC(=O)C3CCCCC3)ccc2O[C@H]1CN(C)S(=O)(=O)c1cccc(Cl)c1 [Compound 6],,"IC50 (mouse SR-BI [1]; DiI uptake assay, average of at least two measurements (Table 4, various analogs)): 800 nM"
C[C@@H]1CN([C@H](C)CN)C(=O)c2cc(NC(=O)Cc3cn(C)c4ccccc34)ccc2O[C@H]1CN(C)S(=O)(=O)c1ccc(Cl)cc1 [Compound 9],inactive,
C[C@@H]1CN([C@H](C)CN(C)C)C(=O)c2cc(NC(=O)Cc3cn(C)c4ccccc34)ccc2O[C@H]1CN(C)S(=O)(=O)c1ccc(Cl)cc1 [Compound 10],inactive,
COC[C@@H](C)N1C[C@@H](C)[C@H](CN(C)S(=O)(=O)c2ccc(Cl)cc2)Oc2ccc(NC(=O)NC(C)C)cc2C1=O [Compound 11],only weakly active,
CC(C)NC(=O)Nc1ccc2c(c1)C(=O)N(C(C)C)C[C@@H](C)[C@H](CN(C)S(=O)(=O)c1ccc(Cl)cc1)O2 [Compound 12],weak activity,
COCC(=O)n1ccc2cc(-c3csc(NC(=O)c4cc(OC)cc(OC)c4)n3)ccc21 [ML278],,IC50 (mouse SR-BI [2]): 6 nM
